The text below walks through data of ChEMBL document CHEMBL1152606, “Thienylhalomethylketones: Irreversible glycogen synthase kinase 3 inhibitors as useful pharmacological tools” (Bioorg Med Chem, 2009).

Where only a bound is given, the exact number is not on record here.

The target of assay [1] is Glycogen synthase kinase-3 beta (Homo sapiens, UniProt P49841). The assay can be described thus: Inhibition of GSK3-beta by liquid scintillation counting. The method, boiled down:
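GSK-3β enzyme incubated with test compound at various concentrations, GS-1 peptide substrate (15 mM as printed), 15 μM ATP plus 0.2 μCi [γ-32P]ATP, in 50 mM Tris pH 7.5, 10 mM MgCl2, 1 mM EGTA, 1 mM EDTA; 20 min at 37 °C. Aliquots spotted on P81 phosphocellulose, washed in 1% phosphoric acid, counted by liquid scintillation.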

The species named for assay [2] is Rattus norvegicus. Briefly: Inhibition of rat CAM2 at 10 uM by liquid scintillation counting in presence of [33gammaP]ATP. A digest of the protocol:
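CaM kinase II from rat brain; [γ33-P]ATP plus autocamtide-2 (5 µM); staurosporine reference; labelled autocamtide-2 counted by liquid scintillation; compounds at 10 µM.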

The target in assay [3] is Epidermal growth factor receptor (Homo sapiens) (UniProt P00533). Briefly: Inhibition of EGFR in human A431 at 10 uM by liquid scintillation counting in presence of [33gammaP]ATP. The method, boiled down:
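EGFR kinase from A-431 cells; substrate [γ33-P]ATP plus poly GAT (0.48 mg/mL); PD 153035 reference; product measured by liquid scintillation; compounds at 10 µM.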

The target in assay [4] is Insulin receptor (Homo sapiens) (UniProt P06213). The assay can be described thus: Inhibition of human recombinant IR at 10 uM by liquid scintillation counting in presence of [33gammaP]ATP. The method, boiled down:
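Human recombinant insulin receptor kinase; [γ33-P]ATP plus poly GT (0.03 mg/mL); staurosporine reference; liquid scintillation detection; 10 µM compound.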

Assay [5] is filed under the species Rattus norvegicus. Briefly: Inhibition of rat recombinant MAPK at 10 uM by liquid scintillation counting in presence of [33gammaP]ATP. A digest of the protocol: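 Rat recombinant ERK42 MAP kinase expressed in E. coli; [γ33-P]ATP with MBP (0.5 mg/mL); staurosporine reference; liquid scintillation read-out; 10 µM compound.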
For assay [6], the target named is Dual specificity mitogen-activated protein kinase kinase 1 (Oryctolagus cuniculus) (UniProt P29678). Briefly: Inhibition of rabbit recombinant MEK1 expressed in Escherichia coli at 10 uM by liquid scintillation counting in presence of [33gammaP]ATP. A digest of the protocol: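 Rabbit recombinant MEK1 from E. coli; ATP plus unactivated MAP kinase (0.01 mg/mL) as substrate; staurosporine reference; liquid scintillation detection; 10 µM.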
Sequence of Dual specificity mitogen-activated protein kinase kinase 1 (Oryctolagus cuniculus) (P29678 whole entry): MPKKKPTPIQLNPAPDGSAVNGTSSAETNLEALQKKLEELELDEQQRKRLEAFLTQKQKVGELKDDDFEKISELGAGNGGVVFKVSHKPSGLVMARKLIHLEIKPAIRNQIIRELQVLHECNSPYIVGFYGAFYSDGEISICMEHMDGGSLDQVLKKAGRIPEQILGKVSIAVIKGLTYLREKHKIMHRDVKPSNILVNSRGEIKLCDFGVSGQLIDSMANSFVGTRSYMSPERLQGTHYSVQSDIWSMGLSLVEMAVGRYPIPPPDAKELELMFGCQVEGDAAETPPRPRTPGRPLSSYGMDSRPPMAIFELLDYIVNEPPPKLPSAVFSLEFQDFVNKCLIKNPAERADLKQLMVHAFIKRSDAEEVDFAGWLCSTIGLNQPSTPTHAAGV

The species entered for the next assay is Bos taurus. Briefly: Inhibition of bovine thymus p56LCK at 10 uM by liquid scintillation counting in presence of [33gammaP]ATP. A digest of the protocol: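 p56lck from bovine thymus; [γ33-P]ATP with polyGT (0.5 mg/mL) substrate; staurosporine reference; liquid scintillation read-out; compounds tested at 10 µM.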
The target of assay [7] is Proto-oncogene tyrosine-protein kinase Src (Homo sapiens) (UniProt P12931). The assay can be described thus: Inhibition of Src at 10 uM.
Sequence of Proto-oncogene tyrosine-protein kinase Src (Homo sapiens) (P12931 2-536 limits assumed): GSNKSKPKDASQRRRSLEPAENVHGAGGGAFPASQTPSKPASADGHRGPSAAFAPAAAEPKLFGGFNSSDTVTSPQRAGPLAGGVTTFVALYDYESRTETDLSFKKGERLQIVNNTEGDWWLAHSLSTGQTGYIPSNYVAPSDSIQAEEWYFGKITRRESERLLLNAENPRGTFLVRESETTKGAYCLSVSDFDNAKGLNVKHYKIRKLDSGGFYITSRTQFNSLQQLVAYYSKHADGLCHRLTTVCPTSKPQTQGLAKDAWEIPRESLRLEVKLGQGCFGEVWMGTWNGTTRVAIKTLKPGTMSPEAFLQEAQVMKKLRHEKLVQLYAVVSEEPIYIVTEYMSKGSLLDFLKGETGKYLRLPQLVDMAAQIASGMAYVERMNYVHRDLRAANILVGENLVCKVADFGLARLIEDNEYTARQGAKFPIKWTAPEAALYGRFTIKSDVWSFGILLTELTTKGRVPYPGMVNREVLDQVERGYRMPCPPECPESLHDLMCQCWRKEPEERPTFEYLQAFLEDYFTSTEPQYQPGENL
Assay [8] has as its target D(2) dopamine receptor (Homo sapiens) (UniProt P14416). The assay can be described thus: Displacement of [3H]spiperone from human recombinant dopamine D2 receptor expressed in CHO cells at 10 uM. In kind it is cell-based. The method, boiled down: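 Human recombinant D2 receptor expressed in CHO cells; [3H]spiperone ligand at 0.3 nM; (+)-buctaclamol as reference compound.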
(In general: Loss of bound radioactivity is the signal in a displacement assay; it reports binding, not function.)

The target of assay [9] is T1, Alpha-2A adrenergic receptor (Rattus norvegicus) (UniProt P22909).
T1 sequence (whole entry): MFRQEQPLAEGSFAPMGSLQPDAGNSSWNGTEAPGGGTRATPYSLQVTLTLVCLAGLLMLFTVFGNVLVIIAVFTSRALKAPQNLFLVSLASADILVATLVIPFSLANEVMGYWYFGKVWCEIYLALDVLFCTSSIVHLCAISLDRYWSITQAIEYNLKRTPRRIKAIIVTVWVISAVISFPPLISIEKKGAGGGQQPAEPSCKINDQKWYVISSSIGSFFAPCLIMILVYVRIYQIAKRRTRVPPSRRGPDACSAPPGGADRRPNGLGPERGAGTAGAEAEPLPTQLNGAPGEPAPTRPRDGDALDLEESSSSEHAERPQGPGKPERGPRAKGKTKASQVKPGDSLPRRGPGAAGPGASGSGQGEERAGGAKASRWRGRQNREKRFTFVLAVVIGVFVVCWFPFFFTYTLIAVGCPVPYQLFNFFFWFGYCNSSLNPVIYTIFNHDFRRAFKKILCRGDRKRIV
Briefly: Displacement of [3H]RX821002 from alpha2 adrenoceptor in rat cerebral cortex at 10 uM. The format is tissue-based. The method, boiled down: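 Rat cerebral cortex source; [3H]RX 821002 ligand at 0.5 nM; yohimbine as reference compound; non-selective alpha-2 site.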

The target of assay [10] is D(3) dopamine receptor (Homo sapiens) (UniProt P35462). Briefly: Displacement of [3H]spiperone from human recombinant dopamine D3 receptor expressed in CHO cells at 10 uM. The format is cell-based. A digest of the protocol:
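Human recombinant D3 receptor from CHO cells; [3H]spiperone 0.3 nM as ligand; (+)-buctaclamol reference compound.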

Assay [11] is filed under the species Rattus norvegicus. The assay can be described thus: Displacement of [3H]AMPA from AMPA receptor in rat cerebral cortex at 10 uM. In kind it is tissue-based.
Assay [12] deals with Glutamate NMDA receptor (Rattus norvegicus) (UniProt P35439+Q00959+Q00960+Q00961+Q62645+Q8VHN2+Q9R1M7). Briefly: Displacement of [3H]CGP39653 from NMDA receptor in rat cerebral cortex at 10 uM. In kind it is tissue-based.
Assay [13] can be described thus: Displacement of [3H]QNB from muscarinic receptor at 10 uM.
The species entered for assay [14] is Rattus norvegicus. The assay can be described thus: Displacement of [3H]cystisine from alpha-BGTX insensitive nicotinic acetylcholine receptor in rat cerebral cortex at 10 uM. In kind it is tissue-based.
Assay [15] is filed under the species Rattus norvegicus. Briefly: Displacement of [3H]cystisine from alpha-BGTX sensitive nicotinic acetylcholine receptor in rat cerebral cortex. The format is tissue-based. Details: concentration or dose not given beside the values. As to conditions: concentration not given here.
The target of assay [16] is Tyrosine-protein kinase ABL1 (Mus musculus) (UniProt P00520). Briefly: Inhibition of mouse recombinant Abl expressed in Escherichia coli at 10 uM by fluorescence polarization. (Polarisation of emitted light reports the rotation of a fluorescent probe.)
The test system of assay [17] is 5-HT (non-selective) serotonin receptor (Rattus norvegicus). The assay can be described thus: Inhibition of [3H]serotonine binding to non-selective 5-HT serotoninergic receptor in rat cerebral cortex at 10 uM.

Sequence of Epidermal growth factor receptor (Homo sapiens) (P00533 whole entry): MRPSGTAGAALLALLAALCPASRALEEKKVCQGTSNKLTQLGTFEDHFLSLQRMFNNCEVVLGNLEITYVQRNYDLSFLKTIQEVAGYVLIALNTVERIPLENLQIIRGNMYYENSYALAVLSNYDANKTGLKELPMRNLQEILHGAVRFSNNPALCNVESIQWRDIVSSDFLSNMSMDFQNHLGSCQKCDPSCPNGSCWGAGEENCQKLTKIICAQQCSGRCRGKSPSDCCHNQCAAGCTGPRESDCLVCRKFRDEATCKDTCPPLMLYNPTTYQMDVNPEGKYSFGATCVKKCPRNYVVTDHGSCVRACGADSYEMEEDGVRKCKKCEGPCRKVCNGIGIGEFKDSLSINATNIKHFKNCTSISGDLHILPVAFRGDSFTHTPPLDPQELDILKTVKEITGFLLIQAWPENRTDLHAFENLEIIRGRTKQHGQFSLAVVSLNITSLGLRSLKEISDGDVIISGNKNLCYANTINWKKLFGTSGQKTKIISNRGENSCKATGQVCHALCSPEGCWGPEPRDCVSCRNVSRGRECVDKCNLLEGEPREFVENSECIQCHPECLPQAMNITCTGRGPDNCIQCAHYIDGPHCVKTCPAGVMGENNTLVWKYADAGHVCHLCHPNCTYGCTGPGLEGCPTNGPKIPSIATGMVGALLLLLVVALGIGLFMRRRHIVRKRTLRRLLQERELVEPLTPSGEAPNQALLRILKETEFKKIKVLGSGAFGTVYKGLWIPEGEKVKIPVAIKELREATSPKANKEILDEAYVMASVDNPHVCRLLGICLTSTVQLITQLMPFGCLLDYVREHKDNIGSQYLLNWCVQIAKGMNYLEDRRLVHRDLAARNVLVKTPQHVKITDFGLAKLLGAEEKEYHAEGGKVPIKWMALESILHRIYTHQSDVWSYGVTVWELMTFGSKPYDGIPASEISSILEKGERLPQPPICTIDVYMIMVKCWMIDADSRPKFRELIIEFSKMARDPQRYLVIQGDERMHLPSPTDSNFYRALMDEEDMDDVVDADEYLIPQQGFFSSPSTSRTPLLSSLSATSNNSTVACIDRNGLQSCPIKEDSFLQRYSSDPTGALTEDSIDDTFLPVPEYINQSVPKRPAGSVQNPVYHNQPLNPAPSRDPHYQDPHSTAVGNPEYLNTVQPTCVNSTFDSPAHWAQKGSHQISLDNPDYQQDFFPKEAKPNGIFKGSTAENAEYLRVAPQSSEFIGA
Sequence of D(3) dopamine receptor (Homo sapiens) (P35462 whole entry): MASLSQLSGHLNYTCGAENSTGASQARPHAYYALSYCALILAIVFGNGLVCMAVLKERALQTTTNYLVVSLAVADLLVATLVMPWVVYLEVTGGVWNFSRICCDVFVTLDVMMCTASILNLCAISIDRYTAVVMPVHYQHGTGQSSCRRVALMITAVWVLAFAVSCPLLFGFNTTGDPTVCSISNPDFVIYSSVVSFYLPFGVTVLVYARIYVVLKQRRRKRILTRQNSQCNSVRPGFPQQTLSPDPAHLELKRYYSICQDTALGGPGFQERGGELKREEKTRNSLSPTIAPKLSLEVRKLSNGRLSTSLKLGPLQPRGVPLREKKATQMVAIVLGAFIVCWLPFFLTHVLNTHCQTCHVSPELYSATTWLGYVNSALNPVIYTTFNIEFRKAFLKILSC
Sequence of Glycogen synthase kinase-3 beta (P49841 whole entry): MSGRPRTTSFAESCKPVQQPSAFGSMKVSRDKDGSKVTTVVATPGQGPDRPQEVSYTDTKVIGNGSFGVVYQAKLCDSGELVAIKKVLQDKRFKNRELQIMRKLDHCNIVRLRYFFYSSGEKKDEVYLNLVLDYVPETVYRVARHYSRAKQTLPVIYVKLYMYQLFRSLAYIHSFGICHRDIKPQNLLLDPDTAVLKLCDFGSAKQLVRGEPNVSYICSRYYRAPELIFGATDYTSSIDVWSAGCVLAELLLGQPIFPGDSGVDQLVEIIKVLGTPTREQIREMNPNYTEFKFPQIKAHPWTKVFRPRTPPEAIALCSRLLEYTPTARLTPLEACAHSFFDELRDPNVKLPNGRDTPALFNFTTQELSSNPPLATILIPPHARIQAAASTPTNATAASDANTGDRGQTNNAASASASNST
Sequence of Insulin receptor (Homo sapiens) (P06213 28-758 limits assumed): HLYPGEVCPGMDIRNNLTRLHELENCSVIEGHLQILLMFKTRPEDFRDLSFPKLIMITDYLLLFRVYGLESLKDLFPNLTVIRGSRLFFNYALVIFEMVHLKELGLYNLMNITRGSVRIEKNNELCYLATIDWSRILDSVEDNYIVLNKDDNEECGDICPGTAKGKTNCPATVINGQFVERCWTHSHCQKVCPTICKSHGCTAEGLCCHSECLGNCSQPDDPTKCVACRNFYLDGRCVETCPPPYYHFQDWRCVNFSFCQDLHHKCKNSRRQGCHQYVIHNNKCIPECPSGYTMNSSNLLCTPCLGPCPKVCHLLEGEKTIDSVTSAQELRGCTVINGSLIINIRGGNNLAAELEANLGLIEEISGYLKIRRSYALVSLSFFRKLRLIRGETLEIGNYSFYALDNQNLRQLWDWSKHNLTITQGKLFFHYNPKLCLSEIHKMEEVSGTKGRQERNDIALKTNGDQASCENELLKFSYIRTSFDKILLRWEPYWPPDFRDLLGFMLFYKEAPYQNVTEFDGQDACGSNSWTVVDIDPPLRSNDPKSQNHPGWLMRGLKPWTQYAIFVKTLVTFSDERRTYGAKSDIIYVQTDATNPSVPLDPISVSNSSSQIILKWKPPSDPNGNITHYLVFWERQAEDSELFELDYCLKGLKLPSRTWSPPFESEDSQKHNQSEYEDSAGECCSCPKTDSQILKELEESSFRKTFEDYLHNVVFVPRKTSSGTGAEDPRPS
Sequence of Insulin receptor (Homo sapiens) (P06213 763-1382 limits assumed): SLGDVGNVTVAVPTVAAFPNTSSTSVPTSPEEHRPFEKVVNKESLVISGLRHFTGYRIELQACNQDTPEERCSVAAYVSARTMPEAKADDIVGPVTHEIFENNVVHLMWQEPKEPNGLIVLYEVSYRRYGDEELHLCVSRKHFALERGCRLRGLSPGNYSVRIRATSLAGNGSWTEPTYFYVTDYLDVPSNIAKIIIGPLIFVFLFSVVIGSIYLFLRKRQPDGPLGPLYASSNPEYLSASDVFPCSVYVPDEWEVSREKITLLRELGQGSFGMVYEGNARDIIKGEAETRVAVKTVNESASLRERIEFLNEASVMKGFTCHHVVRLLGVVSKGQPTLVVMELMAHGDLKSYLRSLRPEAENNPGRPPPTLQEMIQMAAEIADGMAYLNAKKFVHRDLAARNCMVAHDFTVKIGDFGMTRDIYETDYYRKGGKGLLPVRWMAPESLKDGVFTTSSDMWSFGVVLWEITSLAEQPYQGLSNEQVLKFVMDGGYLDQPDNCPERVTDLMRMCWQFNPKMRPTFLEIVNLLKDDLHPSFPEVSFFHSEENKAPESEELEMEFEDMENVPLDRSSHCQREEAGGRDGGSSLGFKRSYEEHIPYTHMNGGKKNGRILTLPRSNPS
Sequence of D(2) dopamine receptor (Homo sapiens) (P14416 whole entry): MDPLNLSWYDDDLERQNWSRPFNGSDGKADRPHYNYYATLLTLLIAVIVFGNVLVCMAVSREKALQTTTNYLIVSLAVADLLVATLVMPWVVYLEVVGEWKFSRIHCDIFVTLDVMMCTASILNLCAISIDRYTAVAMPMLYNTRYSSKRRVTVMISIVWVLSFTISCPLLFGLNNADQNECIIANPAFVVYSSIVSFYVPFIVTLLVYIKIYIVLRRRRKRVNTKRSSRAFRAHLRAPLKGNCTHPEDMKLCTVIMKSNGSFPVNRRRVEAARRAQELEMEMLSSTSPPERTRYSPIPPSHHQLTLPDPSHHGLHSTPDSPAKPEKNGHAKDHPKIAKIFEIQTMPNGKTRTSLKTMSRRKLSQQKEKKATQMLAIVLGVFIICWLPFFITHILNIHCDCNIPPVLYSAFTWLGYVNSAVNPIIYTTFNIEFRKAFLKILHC

As usually defined, the IC50 is the concentration that inhibits the measured activity by half. Turning to `O=C(CCCCl)c1ccc(Br)s1`, the 50% inhibitory concentration (IC50) in assay [1] was over 100 µM.
On the same count and under the same terms, to `CC(N)Cc1cc(Cl)cs1` (centres undefined) belongs over 100 µM.
A word on the inhibition: it is the drop in the measured response relative to a control, in per cent. Take `O=C(CCl)c1cc(Cl)sc1Cl`: the inhibition in the assay listed under Rattus norvegicus [2] was 10%; in [3], under 10%; in assay [4], under 10%; in the assay listed under Rattus norvegicus [5], under 10%; in assay [6], under 10%; in the assay filed under Bos taurus, 41%. The inhibition in assay [7] is 12%; in assay [8] it was under 10%; in assay [9] it was under 10%; in assay [10], under 10%; in the assay filed under Rattus norvegicus [11], 17%; in assay [12] it was under 10%. Also, the inhibition in [13] is under 10%; in the assay filed under Rattus norvegicus [14], under 10%; in the assay filed under Rattus norvegicus [15] it was under 10%; in assay [16] it was under 10%; in assay [17] it was 12%.
Turning to `O=Cc1cccs1` [2-THIOPHENENECARBOXALDEHYDE], the concentration for half-maximal inhibition (IC50) in assay [1] is over 100 µM.
Take `O=C(CCl)c1scc(Br)c1Br`: the inhibition in the assay listed under Rattus norvegicus [2] is under 10%; in [3], under 10%; in [4], under 10%; in the assay filed under Rattus norvegicus [5], under 10%; in assay [6] it was under 10%; in the assay filed under Bos taurus, 20%. In addition, the inhibition is under 10% in assay [8]; under 10% in [9]; 12% in assay [10]; under 10% in the assay filed under Rattus norvegicus [11]; under 10% in [12]; 11% in [13]. Moreover, the inhibition (in the assay listed under Rattus norvegicus [14]; in the assay filed under Rattus norvegicus [15]; in assay [16]; in assay [17]) was under 10% throughout.
Take `O=C(CBr)c1scc(Br)c1Br`: inhibition in assay [1] was half-maximal at 1 µM (IC50). Moreover, the inhibition in the assay listed under Rattus norvegicus [2] is under 10%; in assay [3] it was 17%; in [4] it was under 10%; in the assay listed under Rattus norvegicus [5], under 10%; in assay [6], under 10%; in the assay filed under Bos taurus it was under 10%. Also, the inhibition was 66% in assay [7]; under 10% in assay [8]; under 10% in [9]; under 10% in assay [10]; under 10% in the assay filed under Rattus norvegicus [11]; under 10% in [12]. For the same compound, the inhibition in assay [13] was under 10%; in the assay listed under Rattus norvegicus [14], 22%; in the assay filed under Rattus norvegicus [15], under 10%; in [16], under 10%; in assay [17], under 10%.
For the compound `OC(CCl)c1sc(Br)c(Br)c1Br` (centres undefined), the IC50 in assay [1] was determined as 75 µM.
On the same count and under the same terms, the result for `CC(=O)c1ccccc1` [ACETOPHENONE] reads over 100 µM; that for `O=C(Nn1c2ccccc2c2ccccc21)c1ccccc1`, over 100 µM; that for `O=C(CBr)c1ccc(Br)s1`, 1 µM.
In turn, `O=Cc1cc(Br)c(Br)s1` displayed an IC50 in assay [1] of over 100 µM.
The compound `CCOC(=O)c1sc(SC(C)=O)cc1O` yielded an IC50 in [1] of 25 µM.
`CCOC(=O)c1ccccc1` [ETHYL BENZOATE] came in with an IC50 in assay [1] of over 100 µM.
Same read-out and setting: to `N=C(c1ccccc1Cl)c1ccccc1N(NC(=O)c1ccccc1)c1ccccc1` belongs over 100 µM; to `O=Nn1c2ccccc2c2cc(Cl)ccc21`, over 100 µM; to `O=C(CBr)c1sc(Br)cc1Br`, 1 µM.
`O=C(CBr)c1cc(Br)c(Br)s1`: it took 1 µM to reach half-maximal inhibition in assay [1] (IC50). The inhibition was under 10% in the assay listed under Rattus norvegicus [2]; under 10% in assay [3]; 12% in assay [4]; under 10% in the assay filed under Rattus norvegicus [5]; under 10% in assay [6]; under 10% in the assay listed under Bos taurus. Further, the inhibition in assay [7] was 76%; in assay [8], under 10%; in [9], under 10%; in assay [10], under 10%; in the assay filed under Rattus norvegicus [11], under 10%; in assay [12], under 10%. The inhibition (in assay [13]; in the assay filed under Rattus norvegicus [14]; in the assay filed under Rattus norvegicus [15]; in assay [16]; in assay [17]) was under 10% throughout.
For `COc1cc2c(cc1OC)C(=O)CC2`, the concentration for half-maximal inhibition (IC50) in [1] was over 100 µM.
On to `c1ccc(-c2nc(-c3ccccc3)n(-c3ccccc3)n2)cc1`, for which, in assay [1], the IC50 is over 100 µM.
In the case of `CC(=O)c1csc(C(=O)CCl)c1`, the inhibition in the assay listed under Rattus norvegicus [2] is under 10%; in assay [3], under 10%; in assay [4] it was under 10%; in the assay filed under Rattus norvegicus [5], under 10%; in assay [6] it was 12%; in the assay filed under Bos taurus it was under 10%. Further, the inhibition was 22% in assay [7]; under 10% in assay [8]; under 10% in [9]; under 10% in [10]; under 10% in the assay filed under Rattus norvegicus [11]; under 10% in assay [12]. The inhibition was under 10% in assay [13]; 17% in the assay filed under Rattus norvegicus [14]; under 10% in the assay filed under Rattus norvegicus [15]; under 10% in assay [16]; under 10% in assay [17].
The compound `CCOC(=O)c1cccs1` registered an IC50 in [1] of over 100 µM.
On to `O=C(CCCCl)c1ccc(Cl)s1`, for which the concentration for half-maximal inhibition (IC50) in assay [1] is over 100 µM.
As for `Cc1sc(C(=O)CCl)cc1C(=O)CCl`, the inhibition in the assay listed under Rattus norvegicus [2] was under 10%; in assay [3] it was 25%; in assay [4], 12%; in the assay filed under Rattus norvegicus [5], under 10%; in [6] it was under 10%; in the assay filed under Bos taurus, 17%. For the same compound, the inhibition in assay [7] was 54%; in assay [8], under 10%; in assay [9], under 10%; in assay [10], under 10%; in the assay filed under Rattus norvegicus [11], under 10%; in [12], under 10%. Moreover, the inhibition (in assay [13]; in the assay filed under Rattus norvegicus [14]; in the assay filed under Rattus norvegicus [15]; in assay [16]; in [17]) was under 10% throughout.
In turn, `CCSC1=NC(c2ccccc2)=NN(c2ccccc2)c2ccccc21` registered an IC50 in assay [1] of over 100 µM.
In assay [1], `O=C(CCCCl)c1cc(Cl)sc1Cl` had an IC50 of over 100 µM.
Turning to `CC(=O)c1ccc(Cl)cc1`, the IC50 in [1] was over 100 µM.
On the same count and under the same terms, the result for `CCOC(=O)c1sc(C)c(C)c1O` reads over 100 µM.
